The record followed here is ChEMBL document CHEMBL3045755, “Specific and differential inhibition of very-long-chain fatty acid elongases from Arabidopsis thaliana by different herbicides” (Proc Natl Acad Sci U S A, 2004).

The source made the active and inactive calls. The rule behind the calls is not given here.

In one series the test system is Saccharomyces cerevisiae. The series can be described thus: Growth inhibition of Saccharomyces cerevisiae INVSc1 at 100 uM after 18 to 20 hr. Type of series: organism-based. The conditions noted are these: in vivo. The method in brief: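 Yeast strains expressing the active elongases were induced in raffinose/galactose medium with herbicide at 100 μM for the 18–20 h incubation. Growth was followed by optical density and compared with cultures lacking inhibitor.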

A further series concerns Arabidopsis thaliana. The series can be described thus: Herbicidal activity against Arabidopsis thaliana assessed as apperance of fiddle head phenotype. The format is functional, organism-based.
Series [1] has as its target T1, 3-ketoacyl-CoA synthase 20 (Arabidopsis thaliana) (UniProt Q9FG87).
T1 sequence (whole entry): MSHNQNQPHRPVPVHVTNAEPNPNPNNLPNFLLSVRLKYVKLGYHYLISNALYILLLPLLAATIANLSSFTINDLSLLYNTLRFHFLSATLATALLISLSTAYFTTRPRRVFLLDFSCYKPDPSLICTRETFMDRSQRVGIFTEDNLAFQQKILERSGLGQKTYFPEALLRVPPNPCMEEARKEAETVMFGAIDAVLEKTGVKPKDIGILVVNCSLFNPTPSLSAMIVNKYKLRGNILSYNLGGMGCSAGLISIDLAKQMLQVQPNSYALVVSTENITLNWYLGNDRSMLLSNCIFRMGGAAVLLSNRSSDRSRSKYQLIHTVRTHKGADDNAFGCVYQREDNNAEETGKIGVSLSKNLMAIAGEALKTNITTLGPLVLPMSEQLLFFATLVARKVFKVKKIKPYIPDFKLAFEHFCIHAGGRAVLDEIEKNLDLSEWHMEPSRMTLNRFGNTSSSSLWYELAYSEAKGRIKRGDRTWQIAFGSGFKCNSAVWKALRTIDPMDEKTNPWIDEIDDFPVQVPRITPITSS
The series can be described thus: Inhibition of Arbidopsis thaliana C-terminal His-tagged At5g43760 expressed in Saccharomyces cerevisiae INVSc1 at 100 uM after 18 to 20 hr by GC/MS analysis. The method in brief:
(§1)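 pYES2 galactose-inducible constructs in INVSc1, grown at 28°C in uracil-dropout minimal medium with 2% glucose. Log-phase cells were induced in 1% raffinose/2% galactose with herbicide at final 100 μM, in 50-ml culture for 18–20 h, then freeze-dried. FAMEs were made in 1 M methanolic HCl/5% dimethoxypropane at 80°C for 1 h under N2 and run on GC/MS. VLCFA profile was compared with herbicide-free elongase-expressing cells.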

For series [2], the target named is T2, 3-ketoacyl-CoA synthase 2 (Arabidopsis thaliana) (UniProt Q5XEP9).
T2 sequence (whole entry): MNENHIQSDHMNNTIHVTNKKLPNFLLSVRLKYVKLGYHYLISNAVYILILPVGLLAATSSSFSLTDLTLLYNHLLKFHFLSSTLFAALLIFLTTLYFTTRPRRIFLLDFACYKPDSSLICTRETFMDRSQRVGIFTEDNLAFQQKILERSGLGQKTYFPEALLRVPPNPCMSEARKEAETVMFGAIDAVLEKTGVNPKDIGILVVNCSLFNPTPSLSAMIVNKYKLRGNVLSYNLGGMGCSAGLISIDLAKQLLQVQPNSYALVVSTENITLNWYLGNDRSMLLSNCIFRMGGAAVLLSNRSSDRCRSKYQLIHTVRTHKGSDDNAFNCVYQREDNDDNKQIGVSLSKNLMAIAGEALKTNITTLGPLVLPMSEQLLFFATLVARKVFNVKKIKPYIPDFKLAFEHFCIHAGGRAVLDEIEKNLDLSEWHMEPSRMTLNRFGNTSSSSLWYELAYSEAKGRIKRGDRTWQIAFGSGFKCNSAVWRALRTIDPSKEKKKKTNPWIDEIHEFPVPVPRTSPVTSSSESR
As to the kind of experiment: Inhibition of Arbidopsis thaliana C-terminal His-tagged At1g04220 expressed in Saccharomyces cerevisiae INVSc1 at 100 uM after 18 to 20 hr by GC/MS analysis. The method in brief: as §1

Series [3] addresses T3, 3-ketoacyl-CoA synthase 5 (Arabidopsis thaliana) (UniProt Q9C6L5).
T3 sequence (whole entry): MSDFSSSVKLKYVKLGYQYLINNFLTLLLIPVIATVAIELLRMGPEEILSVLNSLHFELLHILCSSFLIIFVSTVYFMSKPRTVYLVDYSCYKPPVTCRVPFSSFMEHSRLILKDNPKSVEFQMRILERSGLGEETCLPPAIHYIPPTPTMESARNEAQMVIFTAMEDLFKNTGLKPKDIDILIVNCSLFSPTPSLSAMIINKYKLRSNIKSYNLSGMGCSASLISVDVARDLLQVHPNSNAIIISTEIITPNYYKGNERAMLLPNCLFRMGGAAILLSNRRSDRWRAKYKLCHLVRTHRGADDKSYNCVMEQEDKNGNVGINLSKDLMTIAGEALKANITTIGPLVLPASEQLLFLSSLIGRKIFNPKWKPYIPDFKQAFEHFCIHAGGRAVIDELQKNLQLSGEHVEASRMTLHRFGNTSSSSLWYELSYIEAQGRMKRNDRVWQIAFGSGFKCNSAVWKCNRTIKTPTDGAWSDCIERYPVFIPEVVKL
As to the kind of experiment: Inhibition of Arbidopsis thaliana C-terminal His-tagged CER60 expressed in Saccharomyces cerevisiae INVSc1 at 100 uM after 18 to 20 hr by GC/MS analysis. In outline: as §1

Series [4] has as its target T4, 3-ketoacyl-CoA synthase 17 (Arabidopsis thaliana) (UniProt O65677).
T4 sequence (whole entry): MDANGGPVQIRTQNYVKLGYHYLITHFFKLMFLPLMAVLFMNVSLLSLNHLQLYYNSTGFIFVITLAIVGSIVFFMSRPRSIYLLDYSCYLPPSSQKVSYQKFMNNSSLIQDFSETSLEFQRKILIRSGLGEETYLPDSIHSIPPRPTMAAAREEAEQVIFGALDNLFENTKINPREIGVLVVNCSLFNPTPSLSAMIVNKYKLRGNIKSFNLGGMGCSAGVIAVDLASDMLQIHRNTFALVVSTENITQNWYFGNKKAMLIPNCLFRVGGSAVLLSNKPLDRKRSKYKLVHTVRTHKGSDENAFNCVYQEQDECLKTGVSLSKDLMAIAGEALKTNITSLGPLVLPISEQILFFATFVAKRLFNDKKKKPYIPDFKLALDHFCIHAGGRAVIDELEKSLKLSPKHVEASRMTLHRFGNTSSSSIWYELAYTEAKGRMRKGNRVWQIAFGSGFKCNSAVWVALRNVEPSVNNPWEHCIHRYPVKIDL
The series can be described thus: Inhibition of Arbidopsis thaliana C-terminal His-tagged KCS2 expressed in Saccharomyces cerevisiae INVSc1 at 100 uM after 18 to 20 hr by GC/MS analysis. In outline:
as §1

For series [5], the target named is T5, 3-ketoacyl-CoA synthase 1 (Arabidopsis thaliana) (UniProt Q9MAM3).
T5 sequence (whole entry): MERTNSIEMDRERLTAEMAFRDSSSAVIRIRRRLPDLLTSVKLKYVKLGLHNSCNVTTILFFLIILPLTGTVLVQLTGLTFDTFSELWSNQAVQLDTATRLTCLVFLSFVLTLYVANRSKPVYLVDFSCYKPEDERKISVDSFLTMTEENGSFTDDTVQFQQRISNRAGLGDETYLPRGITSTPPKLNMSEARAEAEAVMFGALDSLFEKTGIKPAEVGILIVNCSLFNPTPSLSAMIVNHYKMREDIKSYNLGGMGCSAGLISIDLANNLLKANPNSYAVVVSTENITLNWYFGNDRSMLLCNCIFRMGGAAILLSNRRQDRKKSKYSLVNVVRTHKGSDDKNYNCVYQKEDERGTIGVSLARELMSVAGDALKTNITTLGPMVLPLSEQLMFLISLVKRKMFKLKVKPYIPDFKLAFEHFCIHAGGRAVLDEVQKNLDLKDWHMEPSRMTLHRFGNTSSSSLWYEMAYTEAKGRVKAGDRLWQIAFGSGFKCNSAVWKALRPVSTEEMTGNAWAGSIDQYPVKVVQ
As to the kind of experiment: Inhibition of Arbidopsis thaliana C-terminal His-tagged KCS1 expressed in Saccharomyces cerevisiae INVSc1 at 100 uM after 18 to 20 hr by GC/MS analysis. The method in brief: as §1

In series [6] the target is T6, 3-ketoacyl-CoA synthase 18 (Arabidopsis thaliana) (UniProt Q38860).
T6 sequence (whole entry): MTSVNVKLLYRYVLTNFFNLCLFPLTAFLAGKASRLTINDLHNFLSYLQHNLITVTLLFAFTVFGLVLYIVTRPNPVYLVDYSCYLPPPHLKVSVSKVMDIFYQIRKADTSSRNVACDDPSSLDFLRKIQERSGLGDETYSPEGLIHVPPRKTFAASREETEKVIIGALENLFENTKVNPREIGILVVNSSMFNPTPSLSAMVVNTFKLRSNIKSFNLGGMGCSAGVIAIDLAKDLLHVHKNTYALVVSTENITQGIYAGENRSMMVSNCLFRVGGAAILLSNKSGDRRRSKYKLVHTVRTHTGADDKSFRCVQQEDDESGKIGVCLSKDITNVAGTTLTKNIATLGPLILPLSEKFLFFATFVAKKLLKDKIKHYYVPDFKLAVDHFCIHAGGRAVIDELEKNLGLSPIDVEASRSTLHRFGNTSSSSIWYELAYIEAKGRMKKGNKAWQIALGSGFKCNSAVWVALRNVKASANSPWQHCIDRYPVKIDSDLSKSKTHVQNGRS
As to the kind of experiment: Inhibition of Arbidopsis thaliana C-terminal His-tagged FAE1 expressed in Saccharomyces cerevisiae INVSc1 at 100 uM after 18 to 20 hr by GC/MS analysis. In outline: as §1

Consider `CCc1cccc(CC)c1N(COC)C(=O)CCl` [ALACHLOR], for which, in the series on Saccharomyces cerevisiae, the Activity entry is “Non-toxic”. The outcome in the series with Arabidopsis thaliana was inactive. Besides, the inhibition result in series [1], in series [3], in series [4] and in series [5] was “Active” each time. Besides, the inhibition result in series [2] and in series [6] was “inactive” in each case.

On to `CCS(=O)(=O)Oc1ccc2c(c1)C(C)(C)CO2` [BENFURESATE], for which the Activity result with Saccharomyces cerevisiae is “Non-toxic”. In the series on Arabidopsis thaliana, the result was Active. Further, the inhibition entry in series [1], in series [2], in series [3], in series [4], in series [5] and in series [6] was “inactive” in each case.

Regarding `CCN(CC)C(=O)n1cnc(S(=O)(=O)c2c(C)cc(C)cc2C)n1` [CAFENSTROLE], in the series on Saccharomyces cerevisiae, the Activity entry was “Non-toxic”. For the same molecule, the outcome in the series with Arabidopsis thaliana was Active. Moreover, the inhibition entry in series [1], in series [2], in series [3], in series [4], in series [5] and in series [6] was “Active” throughout.

In the case of `CN(C)C(=O)C(c1ccccc1)c1ccccc1` [DIPHENAMIDE], the Activity result in the series with Saccharomyces cerevisiae was “Non-toxic”. Also, the outcome with Arabidopsis thaliana was inactive. The inhibition result in series [1], in series [2], in series [3], in series [4], in series [5] and in series [6] was “inactive” throughout.

Regarding `CCOC1Oc2ccc(OS(C)(=O)=O)cc2C1(C)C` (configuration not stated) [ETHOFUMESATE], the Activity result in the series on Saccharomyces cerevisiae is reported as “Non-toxic”. Moreover, the result with Arabidopsis thaliana was Active. For the same molecule, the inhibition result in series [1], in series [2], in series [3], in series [4], in series [5] and in series [6] was “inactive” each time.

Turning to `CCN(C(=O)n1nnn(-c2ccccc2Cl)c1=O)C1CCCCC1` [FENTRAZAMIDE], the Activity result with Saccharomyces cerevisiae was “Non-toxic”. Besides, the result in the series with Arabidopsis thaliana was Active. The inhibition entry in series [1], in series [4] and in series [5] was “Active” throughout. For the same molecule, the inhibition entry in series [2], in series [3] and in series [6] was “inactive” throughout.

Take `CC(C)N(C(=O)COc1nnc(C(F)(F)F)s1)c1ccc(F)cc1` [FLUFENACET]: the Activity result in the series on Saccharomyces cerevisiae is “Non-toxic”. Moreover, the result in the series with Arabidopsis thaliana was Active. Moreover, the inhibition entry in series [1], in series [2], in series [3], in series [4], in series [5] and in series [6] was “Active” throughout.

As to `CCN(CC)C(=O)C(C)Oc1cccc2ccccc12` (configuration not stated) [NAPROPAMIDE], in the series on Saccharomyces cerevisiae, the Activity entry is reported as “Non-toxic”. The result in the series with Arabidopsis thaliana was inactive. Moreover, the inhibition result in series [1], in series [2], in series [3], in series [4], in series [5] and in series [6] was “inactive” each time.

Regarding `CC(C)N(C(=O)SCC(Cl)=C(Cl)Cl)C(C)C` [TRIALLATE], the Activity result with Saccharomyces cerevisiae was “Non-toxic”. Moreover, the result with Arabidopsis thaliana was inactive. The inhibition entry in series [1], in series [2], in series [4], in series [5] and in series [6] was “inactive” in each case. In addition, the inhibition result in series [3] is “Active”.
